From ChEMBL document CHEMBL1135766, “Synthesis of conformationally constrained analogues of linezolid: structure-activity relationship (SAR) studies on selected novel tricyclic oxazolidinones” (2002)

Legend:
Staphylococcus aureus [1] = experiment: In vitro antibacterial activity against Staphylococcus aureus ATCC 49951 (S. a. 213); type: functional
How it was run: (§1)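 Broth microdilution MIC per NCCLS guidelines in Mueller Hinton medium. Doubling dilutions from 256 to 1 μg/mL, inoculum (1–5) × 10⁵ CFU/mL, incubated overnight in ambient air at 35 °C. MIC is the lowest concentration giving complete growth inhibition. Linezolid and vancomycin served as controls.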

Staphylococcus aureus [2] = experiment: In vitro antibacterial activity against Staphylococcus aureus ATCC 29213 (S. a. 035); type: functional
How it was run: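 Broth microdilution per NCCLS guidelines in Mueller Hinton medium. Doubling dilutions 256–1 μg/mL; inoculum (1–5) × 10⁵ CFU/mL; plates incubated overnight at 35 °C in ambient air. MIC read as the lowest concentration giving complete growth inhibition. Linezolid and vancomycin served as controls.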

Enterococcus faecium = experiment: In vitro antibacterial activity against Enterococcus faecium ATCC 12202 (E.fm 154) vancomycin resistant
Enterococcus faecalis [3] = experiment: In vitro antibacterial activity against Enterococcus faecalis ATCC 29212 (E. f. 034) vancomycin sensitive; type: functional; how it was run: as §1
Staphylococcus aureus [4] = experiment: In vitro antibacterial activity against methicillin resistant Staphylococcus aureus ATCC 33591 (S. a. 019); type: functional; how it was run: as §1
Enterococcus faecalis [5] = experiment: In vitro antibacterial activity against Enterococcus faecalis NCTC 12201 (E. f. 153) vancomycin resistant; type: functional; how it was run: as §1

Measured: MIC

O=C1CCC(=O)N1C[C@H]1CN(c2cc(F)c3c(c2)OC[C@@H]2CCCN32)C(=O)O1
> 32 µg/mL: Staphylococcus aureus [1] | Staphylococcus aureus [2] | Enterococcus faecium | Enterococcus faecalis [3] | Staphylococcus aureus [4] | Enterococcus faecalis [5]
